Values joined by “and” are separate entries in the source; they are usually repeats but may differ in a detail not shown here. Equal values may be shown once. Read-outs that look alike come from different tables or passages of the source.
Legend:
TSPO [1] = molecular target: T1, TSPO (Rattus norvegicus, UniProt P16257); conditions: earlier study; cited from earlier work
TSPO [2] = molecular target: T1, TSPO; conditions: mean ± SEM, n = 5, cited from earlier work
TSPO [3] = molecular target: T1, TSPO; assay: Compartmental modeling of dynamic PET data; assay type: in vivo; conditions: for VT ratio between tumor and normal brain: from VT values of Table 1; for K1/k2 / VT / k3/k4 (BPND): mean ± SEM, n = 7
TSPO [4] = molecular target: T1, TSPO; assay type: in vivo; conditions: blocking with [^19F]VUIIS1018A 10 mg/kg 5 min before tracer
Outline: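 C6 glioma-bearing male Wistar rats, catheterised venous and arterial. Unlabelled (19F) analogue of tracer, 10 mg/kg, given 5 min before 18F tracer (1.1 ± 0.3 mCi, jugular catheter), then 60-min dynamic microPET with CT attenuation correction. Time-activity curves from tumour and contralateral brain VOIs. BPND maps by SRTM2, normal cerebrum as reference tissue. n = 3.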

TSPO [5] = molecular target: T1, TSPO; assay type: binding; conditions: C6 glioma cell lysate; for IC50: read-out: TSPO binding affinity (IC50), competition with [^3H]PK 11195 (0.6 nM), 2 h at 25 °C
Outline: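 C6 cells PBS-washed, then freeze-thawed three times in lysis buffer (5.0 mM HEPES, mannitol, sucrose, benzamidine, MgCl2, pH 7.4); lysate 0.5 mg/ml. Lysate incubated with [3H]PK 11195 (final 0.6 nM) and test compound (10−5 to 10−14 M), 2 h, 25 °C. Rapid filtration onto polyethylenimine-presoaked filters, scintillation counting. IC50 fitted in triplicate; fold values are IC50 ratios.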

C6 glioma = assay: In vivo uptake of [^18F]VUIIS1018A, 60-min dynamic PET in C6 glioma-bearing rats; design: species or system rat
Outline: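 Male Wistar rats, 1.0 × 10^5 C6 glioma cells implanted stereotactically in right hemisphere 2 weeks before imaging; tumours confirmed by T2-weighted MRI at 4.7T. Venous and arterial catheters placed. 18F-labelled tracer 1.1 ± 0.3 mCi given via jugular catheter in microPET; 60-min listmode dynamic scan (32 frames), CT attenuation correction, 2D OSEM reconstruction. Tumour and contralateral brain VOIs gave time-activity curves.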

## CCc1cc(CC)n2nc(-c3ccc(OCCF)cc3)c(CC(=O)N(CC)CC)c2n1 [VUIIS1008, 2-(5,7-diethyl-2-(4-(2-fluoroethoxy)phenyl)pyrazolo[1,5-a]pyrimidin-3-yl)-N,N-diethylacetamide]
TSPO [1]
  fold enhancement in binding affinity compared to DPA-714: 36 fold

## CCc1cc(CC)n2nc(-c3ccc(OCC[18F])cc3)c(CC(=O)N(CC)CC)c2n1 [[^18F]VUIIS1008, 2-(5,7-Diethyl-2-(4-(2-[^18?F]fluoroethoxy)phenyl)pyrazolo[1,5-a]pyrimidin-3-yl)-N,N-diethylacetamide]
TSPO [2]; Brain
  K1/k2: 0.855 ± 0.325
  VT: 4.210 ± 1.612
  k3/k4 (BPND): 4.435 ± 1.387
TSPO [2]; Brain, listed as [^18 F]VUIIS1008
  k3/k4 (BPND): 4.43
TSPO [2]; Tumor
  K1/k2: 1.902 ± 0.816
  VT: 25.224 ± 10.035
  k3/k4 (BPND): 12.63 and 12.634 ± 1.406
TSPO [3]
  VT ratio between tumor and normal brain: 6.0

## CCCCc1cc(C)nc2c(CC(=O)N(CC)CC)c(-c3ccc(OCC[18F])cc3)nn12 [[^18F]VUIIS1018A, 2-(7-Butyl-2-(4-(2-[^18F]Fluoroethoxy)phenyl)-5-Methylpyrazolo[1,5-a] Pyrimidin-3-yl)-N,N-Diethylacetamide]
TSPO [4]
  circulating plasma radioactivity compared with the unblocked scenario: significantly elevated
  effect of blocking dose on accumulation in the normal brain: insignificant effect
TSPO [4]; mean ± SD, n = 3
  overall reduction in tumor PET signal: 48.3 ± 2.8%
TSPO [5]; ratio of IC50 values
  fold enhancement in binding affinity compared with DPA-714: approximately 700 fold
TSPO [5]; ratio of IC50 values, listed as [^18 F]VUIIS1018A
  fold enhancement in binding affinity compared with DPA-714: 700 fold
TSPO [3]; Brain
  K1/k2: 0.311 ± 0.036
  VT: 1.214 ± 0.190
  k3/k4 (BPND): 2.91 and 2.913 ± 0.456
TSPO [3]; Tumor
  K1/k2: 0.532 ± 0.130
  VT: 11.036 ± 3.731
  k3/k4 (BPND): 23.10 and 23.097 ± 4.757
TSPO [3]
  VT ratio between tumor and normal brain: 9.1
TSPO [3]; from k3/k4 values of Table 1
  fold higher k3/k4 in tumor compared with healthy brain: 8 fold
C6 glioma
  accumulation in C6 gliomas: robust accumulation
  accumulation in normal brain: negligible accumulation

## CCCCc1cc(C)nc2c(CC(=O)N(CC)CC)c(-c3ccc(OCCF)cc3)nn12 [VUIIS1018A]
TSPO [5]; ratio of IC50 values
  fold enhancement in binding affinity compared with DPA-714: ~700 fold
  fold enhancement in binding affinity compared with VUIIS1008: 20 fold
TSPO [5]
  IC50: 0.0162 nM

## CCCCc1cc(C)n2nc(-c3ccc(OCCF)cc3)c(CC(=O)N(CC)CC)c2n1 [VUIIS1018B]
TSPO [5]; ratio of IC50 values
  fold lower binding affinity than VUIIS1018A: 6000 fold
TSPO [5]
  IC50: 100 nM

From publication PMC6953265 (Molecular imaging and biology, 2019)
